Test results taken from article PMC10692362 (Acta Pharmaceutica Sinica. B, 2023).
Numbering of substitutions follows the chain as printed. Where “and” joins values, the source holds several entries; their conditions need not be identical. Equal entries are not always repeated. Where two headings read alike, the source gives them in different places.

Assays:
[1] = tested on: MCF-7 cells; test: Cell viability assay; format: cell-based, human; conditions: read-out: MCF-7 IC50
[2] = tested on: T-47D cells; test: Cell viability assay; format: cell-based, human; conditions: 72 h, read-out: T-47D IC50
[3] = tested on: T-47D^D538G cells; test: Cell viability assay; format: cell-based, human; conditions: 72 h, read-out: T-47D^D538G IC50
[4] = tested on: T-47D^Y537S cells; test: Cell viability assay; format: cell-based, human; conditions: 72 h, read-out: T-47D^Y537S IC50
[5] = tested on: LCC-2 cells; test: Cell viability assay on tamoxifen-resistant LCC-2 cells; format: cell-based; conditions: Homo sapiens, LCC2, read-out: LCC-2 IC50
[6] = molecular target: T1, ERα (Homo sapiens, UniProt P03372); test: cell-based; format: cell-based; conditions: with 10 nmol/L 17β-estradiol
T1 sequence (P03372 1-595): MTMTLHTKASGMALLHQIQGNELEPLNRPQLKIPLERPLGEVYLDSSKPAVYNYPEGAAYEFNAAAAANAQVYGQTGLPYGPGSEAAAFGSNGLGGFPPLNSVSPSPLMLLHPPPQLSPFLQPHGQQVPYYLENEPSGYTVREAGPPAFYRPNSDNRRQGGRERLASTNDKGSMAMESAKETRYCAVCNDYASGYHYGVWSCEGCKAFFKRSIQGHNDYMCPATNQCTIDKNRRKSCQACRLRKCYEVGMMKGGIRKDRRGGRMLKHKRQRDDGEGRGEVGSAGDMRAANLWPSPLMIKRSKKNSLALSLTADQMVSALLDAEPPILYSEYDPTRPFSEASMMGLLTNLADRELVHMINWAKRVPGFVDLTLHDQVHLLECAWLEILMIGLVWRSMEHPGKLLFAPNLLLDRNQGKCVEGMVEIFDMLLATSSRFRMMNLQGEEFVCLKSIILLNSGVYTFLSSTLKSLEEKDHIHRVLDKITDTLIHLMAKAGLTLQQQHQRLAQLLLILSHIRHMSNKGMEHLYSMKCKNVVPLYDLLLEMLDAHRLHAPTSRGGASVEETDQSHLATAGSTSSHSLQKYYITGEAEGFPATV

[7] = molecular target: ERβ (Homo sapiens, UniProt Q92731); test: ER transcriptional activity; format: cell-based; conditions: with 10 nmol/L 17β-estradiol
[8] = molecular target: T2, ERα C530S mutant (Homo sapiens, UniProt P03372, C530S); test: Transcriptional activity; format: cell-based; conditions: HEK-293T^C530S cells, compared with wild type
T2 sequence (P03372 1-595 C530S): T1 sequence (P03372 1-595) with C530S

[9] = tested on: MCF-7 tumor xenograft; test: MCF-7 tumor xenograft model in BALB/c nude mice; format: in vivo; conditions: Day 32
Procedure, shortened: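 Female BALB/c nude mice (15–18 g, 5 weeks old) received 1 × 10⁷ MCF-7 cells in 100 μL PBS into the right axillary mammary fat pad. Tumour volume (W² × L × 0.5) and body weight were measured every 2 days. Mice were sacrificed on Day 33. Tumours were assessed by IHC (Ki-67, ERα) and ERα Western blot.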

[10] = molecular target: T3, human ERα LBD (Homo sapiens, UniProt P03372); test: Competitive fluorescence polarization binding assay, ERα; conditions: for RBA ERα: IC50 estradiol/IC50 compound × 100, estradiol = 100%; for α/β ratio: ratio of RBA ERα to RBA ERβ
T3 sequence (P03372 311-547 limits assumed): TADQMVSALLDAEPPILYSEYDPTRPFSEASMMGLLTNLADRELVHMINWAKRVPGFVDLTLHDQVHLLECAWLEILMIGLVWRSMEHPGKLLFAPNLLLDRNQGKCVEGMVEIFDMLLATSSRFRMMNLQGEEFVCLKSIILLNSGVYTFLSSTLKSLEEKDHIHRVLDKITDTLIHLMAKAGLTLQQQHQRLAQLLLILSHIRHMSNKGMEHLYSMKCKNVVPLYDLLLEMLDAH

[11] = molecular target: human ERβ LBD (Homo sapiens, UniProt Q92731); test: Competitive fluorescence polarization binding assay, ERβ; conditions: for RBA ERβ: IC50 estradiol/IC50 compound × 100, estradiol = 100%
[12] = molecular target: T1, ERα; test: Immunoblot analysis of ERα degradation in MCF-7 cells; format: cell-based; conditions: MCF-7 cells, 1 or 5 μmol/L

Sequence of human ERβ LBD (Q92731 264-498 limits assumed): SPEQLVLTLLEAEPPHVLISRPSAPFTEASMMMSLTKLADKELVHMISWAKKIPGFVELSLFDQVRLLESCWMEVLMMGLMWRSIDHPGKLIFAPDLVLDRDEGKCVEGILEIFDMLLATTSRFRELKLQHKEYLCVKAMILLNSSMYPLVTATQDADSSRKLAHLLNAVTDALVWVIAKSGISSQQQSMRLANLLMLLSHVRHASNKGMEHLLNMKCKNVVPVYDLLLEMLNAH
Sequence of ERβ (Q92731 whole entry): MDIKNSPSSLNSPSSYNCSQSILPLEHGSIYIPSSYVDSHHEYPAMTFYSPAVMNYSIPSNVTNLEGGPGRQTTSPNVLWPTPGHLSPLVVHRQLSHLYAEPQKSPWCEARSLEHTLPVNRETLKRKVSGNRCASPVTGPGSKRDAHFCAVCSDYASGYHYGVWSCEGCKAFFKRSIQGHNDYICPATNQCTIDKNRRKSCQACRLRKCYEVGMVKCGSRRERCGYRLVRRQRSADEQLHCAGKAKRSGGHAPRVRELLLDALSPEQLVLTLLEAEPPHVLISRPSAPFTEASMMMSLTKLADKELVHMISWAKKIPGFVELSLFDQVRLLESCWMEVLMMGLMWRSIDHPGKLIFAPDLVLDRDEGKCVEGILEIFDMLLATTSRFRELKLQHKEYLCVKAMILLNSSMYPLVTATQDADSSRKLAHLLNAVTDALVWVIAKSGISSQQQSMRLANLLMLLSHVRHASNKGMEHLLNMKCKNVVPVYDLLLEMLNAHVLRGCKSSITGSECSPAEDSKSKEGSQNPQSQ

SMILES	IC50 ([1]; Homo sapiens, MCF7, 72 h)	IC50 ([2]; Homo sapiens, T47D)	IC50 ([3]; Homo sapiens)	IC50 ([4]; Homo sapiens)	Ki [10]	RBA ERα [10]	α/β ratio [10]	Ki [11]	RBA ERβ [11]	ERα degradation (immunoblot) [12]	other results
C[C@]12CC[C@@H]3c4ccc(O)cc4C[C@@H](CCCCCCCCC[S+]([O-])CCCC(F)(F)C(F)(F)F)[C@H]3[C@@H]1CC[C@@H]2O (some centres unmarked) [Ful, Fulvestrant, reference compound]	140 ± 50 nM	1760 ± 60 nM	3920 ± 220 nM	2220 ± 170 nM							IC50 [5]: 11000 ± 450 nM; Antagonist mode ERα Eff (%E2) [6]: 80 ± 2 %E2; Antagonist mode ERβ Eff (%E2) [7]: 73 ± 1 %E2; Effect of C530S mutation on antagonistic activity [8]: unaffected by this mutation; TGI (tumor growth inhibition) ([9]; 2 mg/kg ip every other day): 79%
CC(C)CC(=O)Nc1ccc(C2=C(c3ccc(O)cc3)[C@H]3O[C@@H]2CC3S(=O)(=O)N(CC(F)(F)F)c2ccc(O)cc2)cc1 (mixture of isomers) [Compound 29k, N-(4-((1R,4R)-3-(4-Hydroxyphenyl)-5-(N-(4-hydroxyphenyl)-N-(2,2,2-trifluoroethyl)sulfamoyl)-7-oxabicyclo[2.2.1]hept-2-en-2-yl)phenyl)-3-methylbutanamide]	1060 ± 190 nM	> 31000 nM	> 31000 nM	> 31000 nM	1.15 nM	2.41 ± 0.21%	1.66	4.6 nM	1.45 ± 0.12%	impaired degradation ability	
CC(C)=CC(=O)Nc1ccc(C2=C(c3ccc(O)cc3)C3OC2CC3S(=O)(=O)N(CC(F)(F)F)c2cccc(O)c2)cc1 (centres unmarked) [Compound 29h, N-(4-(3-(4-Hydroxyphenyl)-5-(N-(3-hydroxyphenyl)-N-(2,2,2-trifluoroethyl)sulfamoyl)-7-oxabicyclo[2.2.1]hept-2-en-2-yl)phenyl)-3-methylbut-2-enamide]	980 ± 350 nM	3920 ± 10 nM	2840 ± 140 nM	2990 ± 220 nM	0.35 nM	7.89 ± 0.11%	17.93	15.2 nM	0.44 ± 0.02%	effective in inducing ERα degradation	
CC/C(=C(\c1ccccc1)c1ccc(OCCN(C)C)cc1)c1ccccc1 [tamoxifen, reference compound]											TGI (tumor growth inhibition) ([9]; 4 mg/kg ip every other day): 87%
CC(C)=CC(=O)Nc1ccc(C2=C(c3ccc(O)cc3)C3CC(S(=O)(=O)N(CC(F)(F)F)c4ccc(O)cc4)C2O3)cc1 (centres unmarked) [29c′]						15.12% and 15.12 ± 0.31%	7.37		2.05 ± 0.45%	impaired degradation ability	Ki ([10]; read-out: Ki ERα): 0.18 nM; Ki ([11]; read-out: Ki ERβ): 3.25 nM; IC50 ([1]; cell viability, 72 h): 950 ± 110 nM; IC50 ([2]; cell viability): 5520 ± 270 nM; IC50 ([3]; cell viability): 5000 ± 360 nM; IC50 ([4]; cell viability): 4050 ± 270 nM
O=C(CBr)Nc1ccc(C2=C(c3ccc(O)cc3)C3OC2CC3S(=O)(=O)Oc2ccccc2)cc1 (centres unmarked) [Compound 28e, Phenyl-5-(4-(2-bromoacetamido)phenyl)-6-(4-hydroxyphenyl)-7-oxabicyclo[2.2.1]hept-5-ene-2-sulfonate]	1100 ± 140 nM	19700 ± 320 nM	> 31000 nM	> 31000 nM	0.29 nM	9.44 ± 0.40%	26.22	18.5 nM	0.36 ± 0.03%		
O=C(CBr)Nc1ccc(OS(=O)(=O)C2CC3OC2C(c2ccc(O)cc2)=C3c2ccc(O)cc2)cc1 (centres unmarked) [Compound 26f, 4-(2-Bromoacetamido)phenyl-5,6-bis(4-hydroxyphenyl)-7-oxabicyclo[2.2.1]hept-5-ene-2-sulfonate]	500 ± 300 nM	9110 ± 210 nM	> 31000 nM	> 31000 nM			2.08		3.86 ± 0.34%		
CCN(c1ccc(OC)cc1)S(=O)(=O)C1CC2OC1C(c1ccc(O)cc1)=C2c1ccc(NC(=O)C=C(C)C)cc1 (centres unmarked) [Compound 29j, N-(4-(5-(N-Ethyl-N-(4-methoxyphenyl)sulfamoyl)-3-(4-hydroxyphenyl)-7-oxabicyclo[2.2.1]hept-2-en-2-yl)phenyl)-3-methylbut-2-enamide]	290 ± 30 nM	7920 ± 190 nM	8250 ± 450 nM	12700 ± 530 nM	0.63 nM	4.36 ± 0.33%	8.55	13.1 nM	0.51 ± 0.09%	effective in inducing ERα degradation	
CC(C)=CC(=O)Nc1ccc(C2=C(c3ccc(O)cc3)C3OC2CC3S(=O)(=O)N(CC(F)(F)F)c2ccc(F)cc2)cc1 (centres unmarked) [Compound 29g, N-(4-(5-(N-(4-Fluorophenyl)-N-(2,2,2-trifluoroethyl)sulfamoyl)-3-(4-hydroxyphenyl)-7-oxabicyclo[2.2.1]hept-2-en-2-yl)phenyl)-3-methylbut-2-enamide]	640 ± 100 nM	5280 ± 230 nM	7820 ± 470 nM	> 31000 nM	0.37 nM	7.52 ± 0.29%	7.37	6.54 nM	1.02 ± 0.13%		
Nc1ccc(C2=C(c3ccc(O)cc3)C3OC2CC3S(=O)(=O)N(CC(F)(F)F)c2ccc(O)cc2)cc1 (centres unmarked) [Compound 29l, 5-(4-Aminophenyl)-N,6-bis(4-hydroxyphenyl)-N-(2,2,2-trifluoroethyl)-7-oxabicyclo[2.2.1]hept-5-ene-2-sulfonamide]	3170 ± 330 nM	8110 ± 370 nM	> 31000 nM	> 31000 nM	1.14 nM	2.43 ± 0.27%	1.03	2.84 nM	2.35 ± 0.33%		
CC(C)=CC(=O)Nc1ccc(C2=C(c3ccc(O)cc3)C3CC(S(=O)(=O)N(CC(F)(F)F)c4ccc(C)cc4)C2O3)cc1 (centres unmarked) [Compound 29d, N-(4-(3-(4-Hydroxyphenyl)-6-(N-(p-tolyl)-N-(2,2,2-trifluoroethyl)sulfamoyl)-7-oxabicyclo[2.2.1]hept-2-en-2-yl)phenyl)-3-methylbut-2-enamide]	750 ± 210 nM	8330 ± 220 nM	> 31000 nM	> 31000 nM	0.43 nM	6.49 ± 0.21%	4.74	4.87 nM	1.37 ± 0.11%		
CC/C(=C(\c1ccc(O)cc1)c1ccc(OCCN(C)C)cc1)c1ccccc1 [Compound 4-OHT, 4-hydroxytamoxifen, reference compound]	670 ± 80 nM	1950 ± 200 nM	9130 ± 600 nM	8900 ± 280 nM							IC50 [5]: 22200 ± 1930 nM; Antagonist mode ERβ Eff (%E2) [7]: 11 ± 3 %E2
